Experimental data published in ChEMBL document CHEMBL3853298, “Total synthesis and in vitro bioevaluation of clavaminols A, C, H & deacetyl clavaminol H as potential chemotherapeutic and antibiofilm agents” (Eur J Med Chem, 2016).
pIC50: −log10 of the molar value. Converted amounts (≈) assume the structure as drawn.

Columns and labels:
[1] = Cytotoxicity against human SKOV3 cells assessed as cell growth inhibition by MTT assay; format: functional, cell-based; conditions: SK-OV-3
[2] = Cytotoxicity against human DU145 cells assessed as cell growth inhibition by MTT assay; format: functional, cell-based; conditions: DU-145
[3] = system: Staphylococcus aureus; assay: Antibacterial activity against Staphylococcus aureus MTCC 96 after 24 hrs by well diffusion method; format: functional; conditions: MTCC 96, 24 h
Procedure, shortened: (§1)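 Bacteria spread (0.1 mL suspension) on Mueller-Hinton agar; 6.0 mm wells loaded with compound over a 250 to 0.48 per-well dose range, methanol as negative control. Incubated 24 h at 37 °C. MIC taken as the lowest concentration still giving an inhibition zone. Duplicates, mean reported.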

[4] = system: Bacillus subtilis; assay: Antibacterial activity against Bacillus subtilis MTCC 121 after 24 hrs by well diffusion method; format: functional; conditions: MTCC 121, 24 h; procedure, shortened: as §1
[5] = system: Micrococcus luteus; assay: Antibacterial activity against Micrococcus luteus MTCC 2470 after 24 hrs by well diffusion method; format: functional; conditions: MTCC 2470, 24 h; procedure, shortened: as §1
[6] = system: Staphylococcus aureus; assay: Antibacterial activity against Staphylococcus aureus MLS16 MTCC 2940 after 24 hrs by well diffusion method; format: functional; conditions: MLS16 MTCC 2940, 24 h; procedure, shortened: as §1
[7] = system: Raoultella planticola; assay: Antibacterial activity against Klebsiella planticola MTCC 530 after 24 hrs by well diffusion method; format: functional; conditions: MTCC 530, 24 h; procedure, shortened: as §1
[8] = system: Escherichia coli; assay: Antibacterial activity against Escherichia coli MTCC 739 after 24 hrs by well diffusion method; format: functional; conditions: MTCC 739, 24 h; procedure, shortened: as §1
[9] = system: Pseudomonas aeruginosa; assay: Antibacterial activity against Pseudomonas aeruginosa MTCC 2453 after 24 hrs by well diffusion method; format: functional; conditions: MTCC 2453, 24 h; procedure, shortened: as §1
[10] = system: Candida albicans; assay: Antifungal activity against Candida albicans MTCC 227 after 24 hrs by well diffusion method; format: functional; conditions: MTCC 227, 24 h
Procedure, shortened: (§2)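 Candida/Issatchenkia lawns (0.1 mL suspension) on Mueller-Hinton agar; 6.0 mm bored wells receive compound across a 250 to 0.48 per-well dose range, methanol as negative control. Plates kept 24 h at 30 °C. MIC is the lowest concentration producing a visible inhibition zone. Duplicate runs, mean values.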

[11] = system: Candida albicans; assay: Antifungal activity against Candida albicans MTCC 183 after 24 hrs by well diffusion method; format: functional; conditions: MTCC 183, 24 h; procedure, shortened: as §2
[12] = system: Candida albicans; assay: Antifungal activity against Candida albicans MTCC 854 after 24 hrs by well diffusion method; format: functional; conditions: MTCC 854, 24 h; procedure, shortened: as §2
[13] = system: Candida albicans; assay: Antifungal activity against Candida albicans MTCC 1637 after 24 hrs by well diffusion method; format: functional; conditions: MTCC 1637, 24 h; procedure, shortened: as §2
[14] = system: Candida albicans; assay: Antifungal activity against Candida albicans MTCC 3017 after 24 hrs by well diffusion method; format: functional; conditions: MTCC 3017, 24 h; procedure, shortened: as §2
[15] = system: Candida albicans; assay: Antifungal activity against Candida albicans MTCC 3018 after 24 hrs by well diffusion method; format: functional; conditions: MTCC 3018, 24 h; procedure, shortened: as §2
[16] = system: Candida albicans; assay: Antifungal activity against Candida albicans MTCC 3958 after 24 hrs by well diffusion method; format: functional; conditions: MTCC 3958, 24 h; procedure, shortened: as §2
[17] = system: Candida albicans; assay: Antifungal activity against Candida albicans MTCC 4748 after 24 hrs by well diffusion method; format: functional; conditions: MTCC 4748, 24 h; procedure, shortened: as §2
[18] = system: Candida albicans; assay: Antifungal activity against Candida albicans MTCC 7315 after 24 hrs by well diffusion method; format: functional; conditions: MTCC 7315, 24 h; procedure, shortened: as §2
[19] = Antifungal activity against Candida parapsilosis MTCC 1744 after 24 hrs by well diffusion method; format: functional; procedure, shortened: as §2
[20] = system: [Candida] aaseri; assay: Antifungal activity against Candida aaseri MTCC 1962 after 24 hrs by well diffusion method; format: functional; conditions: Yamadazyma aaseri, MTCC 1962, 24 h; procedure, shortened: as §2
[21] = Antifungal activity against Candida glabrata MTCC 3019 after 24 hrs by well diffusion method; format: functional; conditions: Nakaseomyces glabratus; procedure, shortened: as §2
[22] = Antifungal activity against Candida krusei MTCC 3020 after 24 hrs by well diffusion method; format: functional; conditions: Pichia kudriavzevii; procedure, shortened: as §2
[23] = system: Pichia sporocuriosa; assay: Antifungal activity against Issatchenkia hanoiensis MTCC 4755 after 24 hrs by well diffusion method; format: functional; conditions: MTCC 4755, 24 h; procedure, shortened: as §2
[24] = system: Staphylococcus aureus; assay: Bactericidal activity against Staphylococcus aureus MTCC 96 after 24 hrs; format: functional; conditions: MTCC 96, 24 h
Procedure, shortened: (§3)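 Broth macrodilution in Mueller Hinton broth, compound serially diluted from 150 down to 0. Overnight bacterial culture added to a final 1.5 × 10^8 CFU/mL (0.5 McFarland), 24 h at 37 °C. Suspension then subcultured onto Mueller Hinton agar for 24 h at 37 °C. MBC is the lowest concentration killing the strain. Duplicates.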

[25] = system: Bacillus subtilis; assay: Bactericidal activity against Bacillus subtilis MTCC 121 after 24 hrs; format: functional; conditions: MTCC 121, 24 h; procedure, shortened: as §3

MIC [3]: 7.8 µg/mL (≈ 35.9 µM) | MIC [4]: 3.9 µg/mL (≈ 17.9 µM) | MIC [5]: 3.9 µg/mL (≈ 17.9 µM) | MIC [6]: 3.9 µg/mL (≈ 17.9 µM) | MIC [8]: 7.8 µg/mL (≈ 35.9 µM) | MIC [9]: 7.8 µg/mL (≈ 35.9 µM) | MIC [10]: 15.6 µg/mL (≈ 71.8 µM) | MIC [11]: 15.6 µg/mL (≈ 71.8 µM) | MIC [12]: 15.6 µg/mL (≈ 71.8 µM) | MIC [13]: 7.8 µg/mL (≈ 35.9 µM) | MIC [14]: 15.6 µg/mL (≈ 71.8 µM) | MIC [15]: 15.6 µg/mL (≈ 71.8 µM) | MIC [16]: 7.8 µg/mL (≈ 35.9 µM) | MIC [17]: 15.6 µg/mL (≈ 71.8 µM) | MIC [18]: 31.2 µg/mL (≈ 144 µM) | MIC [19]: 31.2 µg/mL (≈ 144 µM) | MIC [20]: 15.6 µg/mL (≈ 71.8 µM) | MIC [21]: 15.6 µg/mL (≈ 71.8 µM) | MIC [22]: 7.8 µg/mL (≈ 35.9 µM) | MIC [23]: 15.6 µg/mL (≈ 71.8 µM)
SMILES: CCCCCCCCC[C@H](O)[C@H](N)CO
pIC50 [1]: 4.47 | pIC50 [2]: 4.47 | MIC [7]: 15.6 µg/mL (≈ 71.8 µM) | MBC [24]: 7.8 µg/mL (≈ 35.9 µM) | MBC [25]: 7.8 µg/mL (≈ 35.9 µM)
